# Source: ChEMBL document CHEMBL2346557 (Bioorg Med Chem, 2013)
# Columns and labels:
# [1] = Clearance in CD1 mouse at 10 mg/kg, iv; format: ADME, organism-based; parameters: dose 10 mg/kg, route intravenous; settings: in vivo
# How it was run: (§1)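 CD1 mice (n = 3 per compound) given 10 mg/kg as a single tail-vein injection in a pH 7.0 solution of 10% ethanol plus PEG400 (some compounds also with 10% DMSO). Blood was sampled at 0, 5, 15 and 30 min and 1, 2, 4, 8 and 24 h. Parameters were derived from the plasma concentration–time profiles.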
# Canis familiaris = assay: Total unbound AUC (0 to infinity) in beagle dog at 10 mg/kg, iv; format: ADME, organism-based, Canis lupus familiaris; parameters: dose 10 mg/kg, route intravenous; settings: in vivo
# Cytochrome P450 3A4 = Cytochrome P450 3A4 (Homo sapiens, UniProt P08684); assay: Inhibition of CYP3A4 (unknown origin); format: ADME
# [2] = Metabolic stability in human liver microsomes assessed as compound remaining at 2 uM measured at 1 hr; format: ADME, Microsome; settings: read-out: Stability
# How it was run: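 Liver microsomes (human, or male monkey, dog, rat or mouse) at 0.5 mg/mL final with 2 µM compound, 5 mM MgCl2 and 5 mM PBS. The reaction was started with 1 mM NADPH and run at 37 °C. Verapamil was the positive control; water replaced NADPH in the negative control. Read-out was percent parent remaining at 1 h.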
# [3] = Tmax in beagle dog at 30 mg/kg, po; format: ADME, organism-based, Canis lupus familiaris; parameters: dose 30 mg/kg, route oral; settings: in vivo
# How it was run: (§2)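 Beagles (n = 3) were given an oral emulsion in 30% Labrafil. Blood was collected at 0, 5, 15 and 30 min and at 1, 2, 4, 8 and 24 h. Bioavailability was derived relative to IV dosing.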
# [4] = Clearance in beagle dog at 10 mg/kg, iv; format: ADME, organism-based, Canis lupus familiaris; parameters: dose 10 mg/kg, route intravenous; settings: in vivo
# Cytochrome P450 2D6 = Cytochrome P450 2D6 (Homo sapiens, UniProt P10635); assay: Inhibition of CYP2D6 (unknown origin); format: ADME
# [5] = Terminal half life in Sprague-Dawley rat at 50 mg/kg, po; format: ADME, organism-based; parameters: dose 50 mg/kg, route oral; settings: in vivo, read-out: beta t1/2 (converted)
# How it was run: (§3)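 Sprague–Dawley rats (n = 3) were dosed orally with an emulsion in 30% Labrafil. Blood was sampled from 0 to 24 h (0, 5, 15, 30 min; 1, 2, 4, 8, 24 h). Bioavailability was derived against the IV arm.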
# C2C12 = assay: Cytotoxicity against mouse C2C12 cells assessed as cell viability at 0.01 to 100 ug/mL after 24 hrs by MTT assay; format: cell-based; settings: c2c12, 24 h
# How it was run: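 MTT viability run on C2C12 cells grown and treated alongside the NF-κB reporter plates, with drug at 0.01–100 µg/ml and DMSO vehicle. Viability is expressed as percent of untreated cells. A one-way repeated-measures ANOVA tested for a concentration effect.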
# [6] = Tmax in CD1 mouse at 50 mg/kg, po; format: ADME, organism-based; parameters: dose 50 mg/kg, route oral; settings: in vivo
# How it was run: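 CD1 mice (n = 3 per compound) were dosed orally at 50 mg/kg as an aqueous emulsion in 30% Labrafil. Blood was drawn at 0, 5, 15 and 30 min and 1, 2, 4, 8 and 24 h. Bioavailability and other parameters were calculated from the plasma profiles and compared against the intravenous arm.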
# [7] = Metabolic stability in rat liver microsomes assessed as compound ramaining at 2 uM measured at 1 hr; format: ADME, Microsome; settings: read-out: Stability
# How it was run: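 Rat liver microsomes at 0.5 mg/mL final, with 5 mM MgCl2 and 5 mM PBS. The reaction was started with 1 mM NADPH final and run at 37 °C. The negative control used water in place of NADPH; verapamil was the positive control. Read-out was % parent remaining at 1 h.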
# [8] = Terminal half life in Sprague-Dawley rat at 10 mg/kg, iv; format: ADME, organism-based; parameters: dose 10 mg/kg, route intravenous; settings: in vivo, read-out: beta t1/2 (converted)
# [9] = Tmax in CD1 mouse at 10 mg/kg, iv; format: ADME, organism-based; parameters: dose 10 mg/kg, route intravenous; settings: in vivo; how it was run: as §1
# [10] = biological target: T1, Glucocorticoid receptor (Mus musculus) (UniProt P06537); assay: Induction of glucocorticoid receptor nuclear translocation in mouse C2C12 cells at 1 x 10^-5 to 1.69 x 10^-10 M by chemiluminescence assay relative to control; format: cell-based
# T1 sequence (whole entry): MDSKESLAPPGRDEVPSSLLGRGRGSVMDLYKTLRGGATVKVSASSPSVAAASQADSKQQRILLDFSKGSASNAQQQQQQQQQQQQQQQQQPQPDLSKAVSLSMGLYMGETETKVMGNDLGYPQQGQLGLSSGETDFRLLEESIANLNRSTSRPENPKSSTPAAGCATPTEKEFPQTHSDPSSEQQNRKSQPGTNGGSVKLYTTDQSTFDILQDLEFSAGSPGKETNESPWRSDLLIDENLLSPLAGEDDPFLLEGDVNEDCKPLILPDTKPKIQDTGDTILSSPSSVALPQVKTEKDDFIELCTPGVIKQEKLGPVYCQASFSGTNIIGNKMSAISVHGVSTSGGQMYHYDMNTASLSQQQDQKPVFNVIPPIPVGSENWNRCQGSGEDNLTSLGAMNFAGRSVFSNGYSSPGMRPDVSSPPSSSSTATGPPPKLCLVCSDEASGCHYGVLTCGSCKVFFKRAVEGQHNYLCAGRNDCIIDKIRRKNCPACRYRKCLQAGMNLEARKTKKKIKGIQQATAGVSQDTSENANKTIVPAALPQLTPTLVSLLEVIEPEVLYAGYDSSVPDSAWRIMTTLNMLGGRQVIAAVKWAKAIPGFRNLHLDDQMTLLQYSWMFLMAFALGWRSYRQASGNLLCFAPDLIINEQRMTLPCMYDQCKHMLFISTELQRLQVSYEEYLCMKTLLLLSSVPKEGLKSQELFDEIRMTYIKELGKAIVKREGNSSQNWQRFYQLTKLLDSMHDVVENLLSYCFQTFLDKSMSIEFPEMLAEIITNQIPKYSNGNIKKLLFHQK
# How it was run: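 GR nuclear translocation measured by DiscoveRx in PathHunter cells using enzyme-fragment complementation. ProLink-tagged GR recruits a nuclear steroid receptor co-activator peptide fused to the enzyme acceptor, giving a chemiluminescent signal.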
# [11] = Terminal half life in CD1 mouse at 10 mg/kg, iv; format: ADME, organism-based; parameters: dose 10 mg/kg, route intravenous; settings: in vivo, read-out: beta t1/2 (converted); how it was run: as §1
# Mus musculus = assay: Total unbound Cmax in CD1 mouse at 50 mg/kg, po; format: ADME, organism-based; parameters: dose 50 mg/kg, route oral; settings: in vivo
# [12] = Volume of distribution at steady state in beagle dog at 10 mg/kg, iv; format: ADME, organism-based, Canis lupus familiaris; parameters: dose 10 mg/kg, route intravenous; settings: in vivo, read-out: Vdss
# [13] = Terminal half life in beagle dog at 30 mg/kg, po; format: ADME, organism-based, Canis lupus familiaris; parameters: dose 30 mg/kg, route oral; settings: in vivo, read-out: beta t1/2 (converted); how it was run: as §2
# Rattus norvegicus = assay: Total unbound AUC (0 to infinity) in Sprague-Dawley rat at 50 mg/kg, po; format: ADME, organism-based; parameters: dose 50 mg/kg, route oral; settings: in vivo; how it was run: as §3
# Cytochrome P450 2D6, sequence (P10635 whole entry): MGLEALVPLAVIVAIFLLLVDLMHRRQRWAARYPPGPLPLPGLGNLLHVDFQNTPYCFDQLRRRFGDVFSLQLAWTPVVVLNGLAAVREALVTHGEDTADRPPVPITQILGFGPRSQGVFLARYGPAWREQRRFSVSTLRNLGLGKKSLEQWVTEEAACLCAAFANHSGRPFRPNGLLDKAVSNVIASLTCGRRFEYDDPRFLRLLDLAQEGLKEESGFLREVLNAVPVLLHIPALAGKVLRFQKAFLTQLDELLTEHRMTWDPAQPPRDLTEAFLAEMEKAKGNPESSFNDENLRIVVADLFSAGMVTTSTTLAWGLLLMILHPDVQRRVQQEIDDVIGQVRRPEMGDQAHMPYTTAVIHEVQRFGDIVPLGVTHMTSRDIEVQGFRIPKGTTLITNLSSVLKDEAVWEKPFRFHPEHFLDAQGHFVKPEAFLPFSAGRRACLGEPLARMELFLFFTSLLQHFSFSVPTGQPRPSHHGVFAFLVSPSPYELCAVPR
# Cytochrome P450 3A4, sequence (P08684 whole entry): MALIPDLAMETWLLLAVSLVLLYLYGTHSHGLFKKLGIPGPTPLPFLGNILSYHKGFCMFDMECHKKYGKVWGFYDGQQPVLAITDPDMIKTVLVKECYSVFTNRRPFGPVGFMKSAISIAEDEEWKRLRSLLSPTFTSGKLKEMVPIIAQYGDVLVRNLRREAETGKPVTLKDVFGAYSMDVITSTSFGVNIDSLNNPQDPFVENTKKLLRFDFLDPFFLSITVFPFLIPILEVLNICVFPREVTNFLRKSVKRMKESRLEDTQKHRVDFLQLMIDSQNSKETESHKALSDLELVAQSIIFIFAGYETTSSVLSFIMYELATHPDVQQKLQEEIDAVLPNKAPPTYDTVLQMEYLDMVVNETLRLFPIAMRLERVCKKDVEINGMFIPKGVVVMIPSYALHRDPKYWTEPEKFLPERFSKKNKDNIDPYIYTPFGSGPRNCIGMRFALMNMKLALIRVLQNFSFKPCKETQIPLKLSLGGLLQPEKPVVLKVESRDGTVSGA
smiles,measurement,setting,value
C[C@@H]1C[C@H]2[C@@H]3CCC4=CC(=O)C=C[C@]4(C)C3=CC[C@]2(C)[C@@]1(O)C(=O)CO [VAMOROLONE],clearance,[1],18.8 mL/min/kg
same,fAUC,Canis familiaris,6791 ng·h/mL
same,IC50,Cytochrome P450 3A4,> 50 µM
same,"remaining at 1 h, 2 µM",[2],82%
same,Tmax,[3],6 h
same,clearance,[4],24.7 mL/min/kg
same,IC50,Cytochrome P450 2D6,> 50 µM
same,half-life,[5],2.29 h
same,Activity,C2C12,Non-toxic
same,Tmax,[6],2 h
same,"remaining at 1 h, 2 µM",[7],35.4%
same,half-life,[8],0.58 h
same,Tmax,[9],5 min
same,Activity,[10],80.4%
same,half-life,[11],0.354 h
same,fCmax,Mus musculus,6787 ng/mL
same,Vd,[12],1.93 L/kg
same,half-life,[13],2.25 h
same,fAUC,Rattus norvegicus,19937 ng·h/mL
